Values after ≈ are worked out from the molar mass of the structure shown.
What was measured:
KB = experiment: Cytotoxicity against human KB cells; type: functional, cell-based
Outline: (§1)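 Human cancer cell lines: epidermoid carcinoma KB, breast cancer BC1 and small cell lung cancer NCI-H187. Colorimetric cytotoxicity method of Skehan and co-workers, with ellipticine as reference.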

Plasmodium falciparum = experiment: Antimalarial activity against Plasmodium falciparum K1 by [3H]hypoxanthine uptake; type: functional, organism-based
Outline: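 P. falciparum K1 (multidrug-resistant strain) kept in culture after Trager and Jensen; in vitro microculture radioisotope assay per Desjardins. Parasite growth read as [3H]-hypoxanthine uptake; IC50 = concentration giving 50% reduction in growth. Artemisinin as positive control.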

NCI-H187 = experiment: Cytotoxicity against human NCI-H187 cells; type: functional, cell-based; outline: as §1
[1] = Cytotoxicity against human BC1 cells; type: functional, cell-based; outline: as §1
[2] = tested on: Mycobacterium tuberculosis; experiment: Antimycobacterial activity against Mycobacterium tuberculosis H37Ra by Alamar blue assay; type: functional
Outline: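 Microplate Alamar Blue Assay (MABA) against strain H37Ra, with isoniazid and kanamycin sulfate as positive-control drugs.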

SMILES | IC50 (KB) [µg/mL] | IC50 (Plasmodium falciparum) [µg/mL] | IC50 (NCI-H187) [µg/mL] | IC50 [1] [µg/mL] | MIC [2] [µg/mL]
C=CC(=C)CC[C@]1(C)[C@H]2C[C@H](OC(=O)C(C)CC)C=C3[C@H](OC(C)=O)O[C@H](OC(C)=O)[C@@]32[C@H](OC)C[C@@H]1C (relative stereo) | 7.6 (≈ 14.3 µM) | 3.2 (≈ 6.01 µM) | 0.8 (≈ 1.5 µM) | 4 (≈ 7.51 µM) | 12.5 (≈ 23.5 µM)
C=CC(=C)CC[C@]1(C)[C@H]2C[C@H](OC(=O)C(C)CC)C=C3[C@H](OC(C)=O)O[C@H](OC(C)=O)[C@@]32[C@H](O)C[C@@H]1C (relative stereo) | 2.8 (≈ 5.4 µM) | 3.1 (≈ 5.98 µM) | 5.3 (≈ 10.2 µM) | 2.5 (≈ 4.82 µM) | 12.5 (≈ 24.1 µM)
C=CC(=C)CC[C@]1(C)[C@H]2C[C@H](OC(=O)CC(C)C)C=C3[C@H](OC(C)=O)O[C@H](OC(C)=O)[C@@]32[C@H](OC)C[C@@H]1C (relative stereo) [CASEARGREWIIN A] | 8.7 (≈ 16.3 µM) | 2.9 (≈ 5.44 µM) | 0.9 (≈ 1.69 µM) | 4.6 (≈ 8.64 µM) | 12.5 (≈ 23.5 µM)
C=C/C(C)=C\C[C@]1(C)[C@H](C)[C@@H](OC(=O)/C=C/c2ccc(O)cc2)[C@H](O)[C@@]23C(=C[C@H](OC(=O)CCC)C[C@@H]12)[C@@H](OC(C)=O)O[C@H]3OC(C)=O (relative stereo) [CASEARGREWIIN B] | 2.3 (≈ 3.45 µM) | 2.4 (≈ 3.6 µM) | 1.5 (≈ 2.25 µM) | 1.9 (≈ 2.85 µM) | 12.5 (≈ 18.7 µM)
C=C/C(C)=C\C[C@]1(C)[C@H](C)[C@@H](OC(C)=O)[C@H](O)[C@@]23C(=C[C@H](OC(=O)CC(C)C)C[C@@H]12)[C@@H](OC(C)=O)O[C@H]3OC(C)=O (relative stereo) [CASEARGREWIIN C] | 1.9 (≈ 3.29 µM) | 3 (≈ 5.2 µM) | 0.3 (≈ 0.52 µM) | 2 (≈ 3.47 µM) | 25 (≈ 43.4 µM)
C[C@@H]1CC[C@H]2[C@@H](C)C(=O)O[C@@H]3O[C@@]4(C)CC[C@@H]1[C@]32OO4 [ARTEMISININ] |  | 0.001 (≈ 0.00354 µM) |  |  | 
C=C/C(C)=C\C[C@]1(C)[C@H](C)CC[C@@]23C(=C[C@H](O)C[C@@H]12)[C@@H](OC(C)=O)O[C@H]3OC(C)=O [CASEARGREWIIN D] | 1.3 (≈ 3.11 µM) | 3.3 (≈ 7.88 µM) | 1.5 (≈ 3.58 µM) | 0.1 (≈ 0.239 µM) | 12.5 (≈ 29.9 µM)
Cc1c2ccncc2c(C)c2c1[nH]c1ccccc12 [ELLIPTECINE] |  |  |  | 0.26 (≈ 1.06 µM) | 
NNC(=O)c1ccncc1 [ISONIAZID] |  |  |  |  | 0.05 (≈ 0.365 µM)
NC[C@H]1O[C@H](O[C@H]2[C@H](O)[C@@H](O[C@H]3O[C@H](CO)[C@@H](O)[C@H](N)[C@H]3O)[C@H](N)C[C@@H]2N)[C@H](O)[C@@H](O)[C@@H]1O.O=S(=O)(O)O [KANAMYCIN SULFATE] |  |  |  |  | 2.5
